These results are taken from publication PMC4887451 (Natural product communications, 2015).

Format in all cases: cell-based
In assay [1] the test system is chloroquine-sensitive (D6) Plasmodium falciparum. As to the kind of experiment: antiplasmodial screening by plasmodial LDH activity, D6 strain. The note with it: for selectivity index (SI), ratio of VERO IC50 to D6 IC50: VERO mammalian cell line.
Assay [2] concerns chloroquine-resistant (W2) Plasmodium falciparum. As to the kind of experiment: antiplasmodial screening by plasmodial LDH activity, W2 strain. The note with it: for selectivity index (SI), ratio of VERO IC50 to W2 IC50: VERO mammalian cell line.
Assay [3] concerns Candida glabrata ATCC 90030. As to the kind of experiment: antifungal screening. The note with it: Nakaseomyces glabratus, ATCC90030, read-out: IC50 against Candida glabrata. The method, boiled down:
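Tested alongside C. albicans ATCC 90028, C. krusei ATCC 6258, Cryptococcus neoformans ATCC 90113 and Aspergillus fumigatus ATCC 204305, following a previously described procedure. IC50 derived by curve fitting. Amphotericin B was the positive control.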

In assay [4] the test system is Trypanosoma brucei brucei. Put plainly: antitrypanosomal Alamar Blue assay on Trypanosoma brucei trypomastigotes. Put shortly: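 Trypomastigote cultures of T. brucei brucei exposed to test compound, with viability read by Alamar Blue. DFMO served as positive control.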

≈ marks a conversion by molar mass, not a printed value.

As to `CCN(CC)CCCC(C)Nc1ccnc2cc(Cl)ccc12` (centres unmarked) [chloroquine, reference compound], the “selectivity index (SI), ratio of VERO IC50 to D6 IC50” value in assay [1] is reported as over 9. The “selectivity index (SI), ratio of VERO IC50 to W2 IC50” value in assay [2] is over 2.1.
Take `C[C@@H]1[C@H](O)[C@@H](C)/C=C/C=C/C=C/C=C/C=C/C=C/C=C/[C@H](O[C@@H]2O[C@H](C)[C@@H](O)[C@H](N)[C@@H]2O)C[C@@H]2O[C@](O)(C[C@@H](O)C[C@@H](O)[C@H](O)CC[C@@H](O)C[C@@H](O)CC(=O)O[C@H]1C)C[C@H](O)[C@H]2C(=O)O` [AMB, amphotericin B, reference compound]: in assay [3], the IC50 amounted to 0.34 µg/mL (≈ 0.368 µM).
Turning to `C[C@@H]1O[C@@H](Oc2cc(O)c3c(=O)c(O)c(-c4ccc(O)c(O)c4)oc3c2)[C@H](O)[C@H](O)[C@H]1O` [Compound 15, quercetin-7-O-α-L-rhamnopyranoside], in assay [4], the “IC50, trypanocidal activity against Trypanosoma brucei brucei” value (from here on “IC50, trypanocidal activity”) is 9.02 µg/mL (≈ 20.1 µM) and the “IC90, trypanocidal activity against Trypanosoma brucei brucei” value (“IC90, trypanocidal activity” below) was over 10 µg/mL.
On to `C=C[C@]1(C)CC[C@H](C(C)(C)O[C@@H]2O[C@H](CO[C@@H]3OC[C@@H](O)[C@H](O)[C@H]3O)[C@@H](O)[C@H](O)[C@H]2O)O1` (relative stereo) [Compound 9, (3S, 6R) cis-linalool 3,6 oxide, O-β-D-xylopyranosyl-(1″→6′)-β-D-glucopyranoside], for which, in assay [4], the “IC50, trypanocidal activity” value stood at 8.18 µg/mL (≈ 17.6 µM) and the “IC90, trypanocidal activity” value is over 10 µg/mL.
Regarding `O=c1c(O)c(-c2ccc(O)c(O)c2)oc2cc(O)cc(O)c12` [Compound 16, quercetin], in assay [3], the IC50 is 8.66 µg/mL (≈ 28.7 µM).
For the compound `COC(=O)C1(O)CC(O)C(OC(=O)/C=C/c2ccc(O)c(O)c2)C(OC(=O)/C=C/c2ccc(O)c(O)c2)C1` (centres unmarked) [Compound 20, 4,5-dicaffeoyl quinic acid methyl ester], the “selectivity index (SI), ratio of VERO IC50 to D6 IC50” value in assay [1] is over 1.4. Besides, the “IC50 against chloroquine-sensitive (D6) Plasmodium falciparum” value in assay [1] (plasmodial LDH activity) came out at 3.29 µg/mL (≈ 6.2 µM). The “selectivity index (SI), ratio of VERO IC50 to W2 IC50” value in assay [2] is over 1. Further, in assay [2] (plasmodial LDH activity), the “IC50 against chloroquine-resistant (W2) Plasmodium falciparum” value turned out to be 4.53 µg/mL (≈ 8.54 µM).
In the case of `NCCCC(N)(C(=O)O)C(F)F` (centres unmarked) [DFMO, difluoromethylornithine, reference compound], in assay [4], the “IC50, trypanocidal activity” value was 2.30 µg/mL (≈ 12.6 µM) and the “IC90, trypanocidal activity” value is 5.20 µg/mL (≈ 28.5 µM).

As a reminder, the IC50 is the point on the concentration scale where inhibition reaches its midpoint.
